These results are taken from PMC11605304 (RSC Medicinal Chemistry, 2024).

Each structure is given as a SMILES string. A value given as a limit tells only on which side of the number the result lay.

The subject of one series is PSN-1 cells. The experiment in a line: MTT cytotoxicity, 72 h, PSN-1 pancreatic cancer cells. It counts as cell-based, human. Particulars: read-out: IC50 (μM) ± S.D., PSN-1, MTT test. The gist of the method:
(§1)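 Cells were kept in log phase at 37 °C, 5% CO₂, in RPMI-1640 with 10% fetal calf serum, penicillin/streptomycin and 2 mM L-glutamine. […] MTT read-out after 72 h exposure, absorbance 570 nm versus untreated wells. IC50 from 4-parameter logistic model; means of at least three independent experiments.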
Background: Tetrazolium assays rely on reduction of a dye to a coloured formazan, in cell work by metabolically active cells.

In series [1] the test system is LoVo cells. The experiment in a line: Hoechst 33258 staining, morphological analysis of cell death mode. It is filed as cell-based, human. Particulars: 48 h with IC50. Summed up: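 LoVo cells were seeded at 5 × 10⁴ per well on tissue-culture slides, grown 24 h and washed twice with PBS. They were then treated with test compound, stained 5 min with 10 μg mL⁻¹ Hoechst 33258 in PBS, and examined for nuclear morphology by confocal microscopy at 40× and 10×.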

A further series relates to U-1285 cells. As to the kind of experiment: MTT cytotoxicity, 72 h, U-1285 small cell lung cancer cells. It counts as cell-based, human. Particulars: read-out: IC50 (μM) ± S.D., U-1285, MTT test. The gist of the method: as §1
A further series has as its system B-CPAP cells. As to the kind of experiment: MTT cytotoxicity, 72 h, B-CPAP thyroid cancer cells. It counts as cell-based, human. As to conditions: read-out: IC50 (μM) ± S.D., B-CPAP, MTT test. The gist of the method:
as §1

The next series deals with MCF-7 cells. As to the kind of experiment: MTT cytotoxicity, 72 h, MCF-7 breast cancer cells. It is filed as cell-based, human. Particulars: read-out: IC50 (μM) ± S.D., MCF-7, MTT test. The gist of the method:
as §1

For series [2], the system named is LoVo cells. The experiment in a line: MTT cytotoxicity, 72 h, LoVo colon cancer cells. It is filed as cell-based, human. Particulars: read-out: IC50 (μM) ± S.D., LoVo, MTT test, 2D monolayer. Summed up:
as §1

The target of the next series is LoVo spheroids. The experiment in a line: 3D spheroid culture, acid phosphatase. It is filed as cell-based, human. As to conditions: read-out: IC50 (μM) ± S.D., LoVo spheroids; 3D spheroids, 72 h, APH assay. Summed up: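 LoVo spheroids formed from 2.5 × 10³ cells per well in round-bottom non-treated wells, in phenol red free F-12 HAMs medium with 10% fetal calf serum plus 20% methyl cellulose stock solution. Test compound added from DMSO stock (final DMSO 0.5%) at increasing concentrations for 72 h. Viability by modified acid phosphatase assay at 405 nm. IC50 from 4-parameter logistic fit; means of at least three independent experiments.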

Series [3] has as its system human cancer cell line panel. The experiment in a line: MTT cytotoxicity across the in-house human cancer cell line panel. It counts as cell-based. As to conditions: MTT test, 72 h. The gist of the method:
as §1

The test system of a further series is LoVo OXP cells. The experiment in a line: MTT cytotoxicity, 72 h, oxaliplatin-resistant LoVo OXP colon cancer cells. It is filed as cell-based, human. The gist of the method: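 Oxaliplatin-resistant LoVo OXP subline obtained by growing LoVo cells in increasing oxaliplatin concentrations, with 17 months of resistant-clone selection. Paired with parental LoVo cells in RPMI-1640 with 10% fetal calf serum and 2 mM L-glutamine. 72 h MTT exposure with test compound in DMSO (final 0.5%), absorbance 570 nm. IC50 fitted by 4-parameter logistic model from at least three independent experiments.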

Series [4] addresses protein disulfide isomerase (PDI) (Homo sapiens, UniProt P07237). The experiment in a line: Cell-free PDI inhibition. It counts as biochemical.
Another series has as its system HEK-293 cells. As to the kind of experiment: MTT cytotoxicity, 72 h, non-tumor HEK-293 embryonic kidney cells. It counts as cell-based, human.

Chain of protein disulfide isomerase (PDI) (P07237 18-508): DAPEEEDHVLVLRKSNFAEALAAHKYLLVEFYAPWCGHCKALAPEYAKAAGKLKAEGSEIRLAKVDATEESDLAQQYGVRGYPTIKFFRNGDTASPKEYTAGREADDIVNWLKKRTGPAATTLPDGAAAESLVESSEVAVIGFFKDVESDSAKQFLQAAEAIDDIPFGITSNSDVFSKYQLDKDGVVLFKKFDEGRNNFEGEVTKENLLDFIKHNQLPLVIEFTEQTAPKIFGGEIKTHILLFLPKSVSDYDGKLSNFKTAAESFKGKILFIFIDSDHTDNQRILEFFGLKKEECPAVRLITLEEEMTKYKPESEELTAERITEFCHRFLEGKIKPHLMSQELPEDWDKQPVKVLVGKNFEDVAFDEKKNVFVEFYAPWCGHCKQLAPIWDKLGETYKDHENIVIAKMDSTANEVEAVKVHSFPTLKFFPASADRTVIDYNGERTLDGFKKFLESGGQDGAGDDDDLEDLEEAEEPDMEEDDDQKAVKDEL

One may read the IC50 as the concentration at which inhibition is half-maximal. Turning to `N.N.[Cl][Pt][Cl]` [Cisplatin, cisplatin, reference compound], the IC50 with PSN-1 cells turned out to be 12.1 ± 2.8 µM; in the series on U-1285 cells, 2.1 ± 0.8 µM; in the series with B-CPAP cells it was 18.5 ± 4.1 µM; in the series with MCF-7 cells it was 13.9 ± 1.3 µM; with LoVo cells [2], 7.6 ± 1.5 µM; at LoVo spheroids, 60.6 ± 6.3 µM. Further, in the series on LoVo cells [1], the “morphological changes (cell death mode)” value is “classical morphological features of apoptosis induction”.

Take `Cc1cc(C)n(C(C(=O)OC(C)C)n2nc(C)cc2C)n1` [L^2OiPr, [HC(3,5-Me2pz)2COO^iPr]]: the IC50 in the series on PSN-1 cells, in the series on U-1285 cells, in the series with B-CPAP cells, with MCF-7 cells and in the series on LoVo cells [2] was above 50 µM throughout. The “cytotoxic effect against all tested cancer cell lines” value in [3] is recorded as “completely ineffective”.

On to `CC(C)OC(=O)C(n1cccn1)n1cccn1` [L^OiPr, [HC(pz)2COO^iPr]], for which the IC50 with PSN-1 cells, in the series on U-1285 cells, in the series on B-CPAP cells, in the series with MCF-7 cells and in the series on LoVo cells [2] was above 50 µM throughout. Moreover, the “cytotoxic effect against all tested cancer cell lines” value in series [3] is “completely ineffective”.

For the compound `O=C1[O][Pt]2([NH][C@@H]3CCCC[C@H]3[NH]2)[O]C1=O` [Oxaliplatin, oxaliplatin, reference compound], the “R.F. = IC50 (resistant subline)/IC50 (wild-type cells)” value in the series with LoVo OXP cells came out at 13. In the series with LoVo cells [2], the IC50 was 1.1 ± 0.6 µM.

With `C1N2CN3CN1CP(C2)C3.Cc1cc(C)n(C(C(=O)OC(C)C)n2nc(C)cc2C)n1.F[P-](F)(F)(F)(F)F.[Cu+]` [compound 4, [Cu(L^2OiPr)(PTA)]PF6], the IC50 in the series on PSN-1 cells was 18.2 ± 0.8 µM; in series [3] (read-out: average IC50 across the human cancer cell lines), 12.3 µM; in the series on U-1285 cells it was 11.9 ± 1.9 µM; in series [4] (read-out: IC50 for PDI inhibition, cell-free, Proteostat kit) it was 13.7 µM; in the series with B-CPAP cells, 14.3 ± 0.9 µM; with HEK-293 cells (read-out: IC50 (μM) ± S.D., HEK-293, MTT test, 72 h, non-tumor cells), above 50 µM. In addition, the values for the IC50 in the series on MCF-7 cells, in the series with LoVo cells [2] and on LoVo spheroids were 14 ± 1.7 µM, 7.8 ± 1.5 µM and 144 ± 7.8 µM, respectively. Further, the “fold more effective than complex 2 (average IC50)” value in series [3] turned out to be 2 fold. In the series with LoVo cells [1], the “morphological changes (cell death mode)” value is reported as “no classical hallmarks of apoptosis”. The “reduction of PDI catalytic activity” value in series [4] (highest tested dose (50 μM)) was “about 80%”. In addition, the “R.F. = IC50 (resistant subline)/IC50 (wild-type cells)” value in the series on LoVo OXP cells is listed as 1.9. Further, the “S.I. = average IC50 normal cells/average IC50 for the malignant cells” value in the series on HEK-293 cells (HEK-293 vs malignant cells) is above 4.0.
